Results: ChEMBL document CHEMBL1152379, “Synthesis and evaluation of 3''- and 4''-deoxy and -fluoro analogs of the immunostimulatory glycolipid, KRN7000” (Bioorg Med Chem Lett, 2009)

Assays:
Format in all cases: functional, cell-based
iNKT [1] = assay: Immunostimulatory activity in iNKT hybridoma 2H4 cells expressing TCR Vbeta7 assessed as IL2 level by ELISA
How it was run: (§1)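 Glycolipid pulsed at indicated amounts onto 1 × 10^5 A20 B lymphoma cells transfected to overexpress mouse CD1d, overnight. APCs washed, then cocultured with 2 × 10^5 Vα14 iNKT hybridoma cells (2H4 Vβ7, 1.2 Vβ8.2, 1.4 Vβ10) overnight. Supernatant IL-2 measured by ELISA as TCR-recognition readout. Dose-response curves, representative of three similar experiments.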

iNKT [2] = assay: Immunostimulatory activity in iNKT hybridoma 1.2 cells expressing TCR Vbeta8.2 assessed as IL2 level by ELISA; how it was run: as §1
iNKT [3] = assay: Immunostimulatory activity in iNKT hybridoma 1.4 cells expressing TCR Vbeta10 assessed as IL2 level by ELISA; how it was run: as §1

Structure (SMILES) | Activity (iNKT [1]) | Activity (iNKT [2]) | Activity (iNKT [3])
CCCCCCCCCCCCCCCCCCCCCCCCCC(=O)N[C@@H](CO[C@H]1O[C@H](CO)[C@H](O)[C@H](F)[C@H]1O)[C@H](O)CCCCCCCCCCCCCCC | Dose-dependent effect | Dose-dependent effect | –
CCCCCCCCCCCCCCCCCCCCCCCCCC(=O)N[C@@H](CO[C@H]1O[C@H](CO)[C@H](O)[C@H](O)[C@H]1O)[C@H](O)[C@H](O)CCCCCCCCCCCCCC | Dose-dependent effect | Dose-dependent effect | Dose-dependent effect
CCCCCCCCCCCCCCCCCCCCCCCCCC(=O)N[C@@H](CO[C@H]1O[C@H](CO)[C@H](O)C[C@H]1O)[C@H](O)CCCCCCCCCCCCCCC | Dose-dependent effect | Dose-dependent effect | –
CCCCCCCCCCCCCCCCCCCCCCCCCC(=O)N[C@@H](CO[C@H]1O[C@H](CO)[C@H](F)[C@H](O)[C@H]1O)[C@H](O)CCCCCCCCCCCCCCC | Dose-dependent effect | Dose-dependent effect | Dose-dependent effect
CCCCCCCCCCCCCCCCCCCCCCCCCC(=O)N[C@@H](CO[C@H]1O[C@H](CO)C[C@H](O)[C@H]1O)[C@H](O)CCCCCCCCCCCCCCC | Dose-dependent effect | Dose-dependent effect | –
CCCCCCCCCCCCCCCCCCCCCCCCCC(=O)N[C@@H](CO[C@H]1O[C@H](CO)[C@H](O)[C@H](O)[C@H]1O)[C@H](O)CCCCCCCCCCCCCCC | Dose-dependent effect | Dose-dependent effect | Dose-dependent effect
